PRMT1 inh = inhibitors of human PRMT1. Q99873. recombinant PRMT1, activity-based probe fluorescence polarization. inhibition, % at 2.79 µM. 1.3% of 370,000 active. AID 652257;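 active means inhibition above about 21% made by adding two undisclosed values, limit read from the data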
MBD2 DNA inh = blocks human MBD2 binding to methylated DNA; TR-FRET, MBD2 binding to methylated oligonucleotide; 0.31% of 370,000 active; Q9UBB5; inhibition, % at 4.4 µM; in the data active means inhibition above about 13%
Target sequence (Q9UBB5 whole entry, looked up): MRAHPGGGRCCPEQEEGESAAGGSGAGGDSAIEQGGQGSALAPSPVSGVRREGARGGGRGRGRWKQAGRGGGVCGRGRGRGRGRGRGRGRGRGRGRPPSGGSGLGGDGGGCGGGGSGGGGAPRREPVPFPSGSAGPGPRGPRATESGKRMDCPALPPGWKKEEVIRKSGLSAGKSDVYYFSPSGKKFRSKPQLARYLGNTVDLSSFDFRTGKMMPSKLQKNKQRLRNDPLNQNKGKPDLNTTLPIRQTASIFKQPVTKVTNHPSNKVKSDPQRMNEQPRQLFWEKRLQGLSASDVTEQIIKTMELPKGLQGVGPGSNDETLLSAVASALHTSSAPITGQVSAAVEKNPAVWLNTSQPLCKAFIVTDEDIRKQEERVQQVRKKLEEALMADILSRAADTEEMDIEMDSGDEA
SIAE primary = human SIAE inhibition, primary screen | Q9HAT2 | SIAE FP-Rh probe binding, fluorescence polarization | inhibition, % at 9.66 µM | 0.69% of 370,000 active | AID 1053197;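 active means inhibition above a cutoff: mean of compounds within the control limits plus 3 SD of those, cut at about 17% in these data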
LEDGF integ inh = blocks HIV-1 LEDGF/p75-dependent DNA integration. TR-FRET IN-LEDGF/p75 DNA integration, Eu/Cy5. 0.64% of 370,000 active. inhibition, % at 3.7 µM. AID 743269;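 active means inhibition above the screen-wide mean plus 3 SD, cut at about 13% in these data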;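 further: signal is the Cy5 over europium emission ratio at 671 and 618 nm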
UHRF1 binding = blocks human UHRF1 binding to methylated DNA; inhibition, % at 4.4 µM; 0.75% of 370,000 active; Q96T88; UHRF1 binding to methylated oligo, TR-FRET; in the data active means inhibition above about 21%;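 further: UHRF1 SRA domain binding a hemimethylated CpG hairpin DNA probe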
TDP2 inh = blocks human TDP2 phosphodiesterase activity. inhibition, % at 12.8 µM. 0.34% of 370,000 active. recombinant TDP2, T5PNP hydrolysis, p-nitrophenol absorbance 415 nm. AID 720702;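 active means inhibition above the mean of all tested compounds plus 3 SD, set per campaign, cut at about 25% in these data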
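System – recombinant human TDP2 · Amount – 120 nM TDP2 per well · Buffer or medium – Mg2+-containing Tris-HCl buffer, pH 7.5 · Reagent – T5PNP substrate, 5 mM · Dosing – 12.8 µM single point, 1% DMSO · Incubation – 2 h at 37 °C · Measured by – epi absorbance · Read-out basis – percent inhibition · Benchmarks – high control without enzyme, low control DMSO plus TDP2 · Repeats – singlicate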
Hits are given with their value; 0 = inactive. Sampled rows, rich in hits. Any-hit rate of the full collection: about 3.3%.

SMILES | PRMT1 inh | MBD2 DNA inh | SIAE primary | LEDGF integ inh | UHRF1 binding | TDP2 inh
CCN(CC(=O)NCc1ccc(F)cc1)C(=O)C(C)Oc1cccc(Cl)c1 (stereo not given) | 0 | 0 | 0 | 0 | 23 | 0
O=CNCC(=O)NC1CCCCCC1 | 0 | 0 | 0 | 0 | 23.8 | 0
COC(=O)C1N2C(=O)[C@@H](NC(=O)COc3ccccc3)[C@H]2SC1(C)C (stereo not given in full) | 0 | 0 | 0 | 0 | 0 | 0
CN(CC(=O)NCc1ccc(F)cc1)Cc1cccc(Cl)c1 | 0 | 0 | 0 | 0 | 0 | 0
Cc1nn(CCC(=O)NNC(=O)Nc2ccccc2)c(C)c1[N+](=O)[O-] | 0 | 0 | 0 | 0 | 0 | 0
O=C1c2cccc3cccc(c23)C(=O)C1(O)O | 54 | 0 | 0 | 0 | 0 | 0
Brc1cccc(Cn2ccc3ccc(-c4ccc5ccn(Cc6cccc(Br)c6)c5c4)cc32)c1 | 0 | 0 | 0 | 0 | 0 | 0
O=C(OC12CCCN(C1)/C(=C/c1ccccc1)C2)C1CCCCC1 (stereo not given) | 0 | 0 | 0 | 0 | 0 | 0
CCCCCC(=O)N1CC2(C)CN(C(=O)CCCCC)CC(C)(C1)C2=O | 0 | 15.5 | 0 | 0 | 23.0 | 0
C[C@@H]1[C@@H](O)C[C@@]2(C[C@H](O)c3ccccc3O2)O[C@H]1c1ccccc1 | 0 | 0 | 0 | 0 | 0 | 0
CCN(C(=O)COC(=O)CCC(=O)c1ccc(C)cc1)c1c(N)n(Cc2ccccc2)c(=O)[nH]c1=O | 0 | 0 | 0 | 0 | 0 | 0
COc1ccc(-n2c(COc3ccc(Cl)cc3)nnc2SCc2nc3ccccc3[nH]2)cc1 | 0 | 0 | 0 | 0 | 0 | 0
CCCCOc1ccc(C(=O)NC2CCCCN(Cc3ccccc3C)C2=O)cc1 (stereo not given) | 0 | 0 | 0 | 0 | 0 | 0
O=C(CSc1nnc(-c2ccccc2)n1Cc1ccco1)Nc1ccc(OCc2ccccc2)cc1 | 0 | 0 | 0 | 0 | 0 | 0
O=C(CSC1=NNC(c2ccccn2)S1)Nc1ccc(C(F)(F)F)cc1 (stereo not given) | 24 | 0 | 0 | 0 | 0 | 0
OC(C#CCN1CCCC1)(c1ccccc1)c1cccnc1 (stereo not given) | 0 | 0 | 0 | 0 | 21 | 0
C[C@H](O)[C@@H]1CN2CCc3c([nH]c4c(-c5ccc6c(c5)OCO6)cccc34)[C@@H]2C[C@@H]1N(C)C(=O)NC1CCCCC1 | 0 | 0 | 0 | 0 | 0 | 0
C/C(=N/NC(=O)CSc1nc2ccccc2n1C)c1ccco1 | 0 | 0 | 0 | 0 | 83 | 0
Cc1ccc(C(C(=O)NCc2ccc(F)cc2)N(CCCO)C(=O)C2COc3ccccc3O2)o1 (stereo not given) | 0 | 0 | 0 | 0 | 23 | 0
Cc1ccc(S(=O)(=O)N(C(=O)c2ccncc2)c2ccc(OC(=O)c3ccncc3)c3ccccc23)cc1 | 86 | 0 | 0 | 0 | 0 | 0
CSc1nsc(SCC(=O)Nc2ccc(C(C)=O)cc2)n1 | 0 | 0 | 0 | 0 | 0 | 0
C[C@@H]1OCN(C)[C@H]2C[C@H]3c4[nH]c5cccc(-c6ccccc6)c5c4CCN3C[C@@H]12 | 0 | 0 | 0 | 0 | 0 | 0
C/C(=N\NC(=O)c1cc(-c2ccccc2)nc2ccccc12)c1ccc(Cl)cc1 | 0 | 0 | 0 | 0 | 0 | 0
CCOc1cccc(C2C(C(=O)c3ccc(C)o3)=C(O)C(=O)N2Cc2ccncc2)c1 (stereo not given) | 0 | 0 | 0 | 0 | 0 | 0
O=S1(=O)CCOCC(CO)N1Cc1cccc(Br)c1 (stereo not given) | 0 | 0 | 0 | 0 | 0 | 0
SMILES | PRMT1 inh | MBD2 DNA inh | SIAE primary | LEDGF integ inh | UHRF1 binding | TDP2 inh
Clc1ccc(-c2nc3ccc(Cl)cn3c2Cc2ccccc2)cc1 | 0 | 0 | 0 | 0 | 0 | 0
COC(=O)[C@]12C[C@H](CC(=O)NCc3cccs3)C(=O)N(Cc3cccc4ccccc34)C1=C[C@H](C(C)(C)C)O[C@@H]2C | 0 | 0 | 0 | 0 | 0 | 0
Cc1cc(Oc2ccc(C#N)cc2)nc(N2CCOCC2)n1 | 0 | 0 | 0 | 0 | 21 | 0
COc1cccc(N(CC(=O)NCCSc2ccc(Cl)cc2)S(C)(=O)=O)c1 | 0 | 0 | 0 | 0 | 27 | 0
O=c1c2c3nc4ccccc4nc3n(Cc3ccccc3)c2ncn1Cc1ccco1 | 38 | 0 | 0 | 0 | 0 | 0
CCOC(=O)[C@]12CCC=C1N(Cc1ccccc1)C(=O)[C@H](CC(=O)NCc1ccc(C)o1)C2 | 23 | 0 | 0 | 0 | 0 | 0
CCCS(=O)(=O)c1c(S(=O)(=O)CCC)c2c(N)cccn2c1C(=O)c1ccc(Br)cc1 | 0 | 0 | 0 | 0 | 0 | 0
CCCCNc1cccc2c1S(=O)(=O)N[C@H](C)CO2 | 0 | 0 | 0 | 0 | 22 | 0
CCOc1cccc(/C=C2/NC(=O)N(CC(=O)Nc3cccc(C)c3)C2=O)c1O | 0 | 0 | 0 | 0 | 0 | 0
CCCCOC(=O)Nc1ccc(S(=O)(=O)Nc2onc(C)c2C)cc1 | 0 | 0 | 0 | 0 | 21.1 | 0
O=C(O)CCNc1ccc(NCCC(=O)O)c2c1C(=O)c1ccccc1C2=O | 27 | 0 | 0 | 0 | 40 | 0
CC1(C)CC(=O)C=C(C2CC2)C1=O | 0 | 0 | 0 | 0 | 0 | 0
CNc1ccc(Br)cc(C(=O)/C=C/c2cccc(OC)c2)c1=O | 27 | 0 | 0 | 0 | 0 | 0
COc1ccc(Nc2nc(=O)c3cc([N+](=O)[O-])ccc3s2)cc1 | 0 | 0 | 0 | 0 | 25 | 0
CCCc1c2c(cc3c(=O)cc(C(=O)OCC)oc13)CCCC2 | 0 | 0 | 0 | 0 | 74 | 0
O=C(c1cccc(F)c1)N(Cc1ccccn1)CC1CCCO1 (stereo not given) | 0 | 0 | 0 | 0 | 0 | 0
O=C(NCCSc1ccccn1)c1ccc(Cl)cc1 | 0 | 0 | 0 | 0 | 0 | 0
O=C(Nc1cccc(S(=O)(=O)N2CCOCC2)c1)c1ccc2ccccc2n1 | 0 | 0 | 0 | 0 | 22.0 | 0
O=C(C1CC1)N1CCc2sccc2C1c1ccc(Cl)cc1 (stereo not given) | 0 | 0 | 0 | 0 | 51 | 0
COCCCNC(=O)C[C@@H]1C[C@@]2(C(=O)OC)CCCCC=C2N(Cc2ccccc2)C1=O | 0 | 0 | 0 | 0 | 0 | 0
Cc1ccc(S(=O)(=O)NCC(=O)OCC(=O)Nc2ccc(C)c(S(=O)(=O)N3CCOCC3)c2)cc1 | 0 | 0 | 0 | 0 | 0 | 0
O=C(CCNC(=O)c1ccccc1Cl)NNC(=O)c1ccccc1O | 0 | 0 | 0 | 0 | 34.3 | 0

Screening results deposited in PubChem BioAssay by The Scripps Research Institute Molecular Screening Center.
